Screening data deposited in PubChem by several laboratories.
JMJD2C inh = human JMJD2C demethylase inhibition. Q9H3R0. GST-JMJD2C(1-420) H3K9me3 demethylation, DELFIA europium. inhibition, % at 2.35 µM. 0.069% of 330,000 active. AID 2099;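 active means more than half of a compound's replicate wells show inhibition beyond 50%, single wells judged on their own value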;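 further: signal counts dimethyl H3K9 product captured on neutravidin plate; 0% = median of DMSO wells and 100% = 0.3 times that DMSO median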
Target sequence (Q9H3R0 1-420 limits assumed): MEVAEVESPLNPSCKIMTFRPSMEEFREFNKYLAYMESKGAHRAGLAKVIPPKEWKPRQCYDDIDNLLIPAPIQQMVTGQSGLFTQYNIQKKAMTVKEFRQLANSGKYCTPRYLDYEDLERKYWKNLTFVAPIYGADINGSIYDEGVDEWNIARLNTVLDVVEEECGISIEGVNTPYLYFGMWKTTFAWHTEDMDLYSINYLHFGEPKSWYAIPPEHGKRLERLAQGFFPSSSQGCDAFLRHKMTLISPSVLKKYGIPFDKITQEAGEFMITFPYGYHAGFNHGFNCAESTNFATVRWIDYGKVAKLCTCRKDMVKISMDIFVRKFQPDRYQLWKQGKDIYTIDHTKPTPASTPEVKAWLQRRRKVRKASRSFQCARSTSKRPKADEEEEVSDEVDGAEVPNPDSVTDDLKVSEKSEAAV
697 NFkB inh = lowers PMA/ionomycin-induced NF-kB signal in 697 B cells. 697 B-cell NF-kB luciferase reporter, 16 h. AID 435022. inhibition, % at 4 µM. 0.33% of 330,000 active; in the data active means inhibition above about 35%
NR2E3 ag-1 = human photoreceptor-specific nuclear receptor agonism; Q9Y5X4; CHO-S Gal4-NCOR/VP16-NR2E3 two-hybrid, luciferase; inhibition of corepressor binding, % at 3.98 µM; 0.35% of 360,000 active; AID 602229;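 active means inhibition above the mean of all tested compounds plus 3 SD, cut at about 70% in these data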;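 further: 0% = DMSO with NR2E3 transfected cells and 100% = cells lacking NR2E3 construct; higher means lower luciferase signal from less NR2E3 corepressor binding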
Jurkat NFkB inh = lowers PMA/ionomycin-induced NF-kB signal in Jurkat cells; PMA/ionomycin-induced NF-kB luciferase reporter, luminescence; inhibition, % at 4 µM; 0.53% of 330,000 active; AID 435003; in the data active means inhibition above about 50%
GalR3 antag = human GalR3 antagonism. O60755. HEK293 GalR3-CNG cAMP membrane potential fluorescence; galR3 body fused to GalR1 C-terminus. inhibition, % at 3 µM. 0.44% of 360,000 active. AID 651719;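 active means inhibition above the screen-wide average plus 3 SD, cut at about 13% in these data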;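 further: forskolin and galanin both at EC90 stimulate the cells; cAMP rise reported by CNG channel membrane potential dye signal; 0% = forskolin plus galanin with DMSO and 100% = forskolin alone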
Target sequence (O60755 1-299 limits assumed): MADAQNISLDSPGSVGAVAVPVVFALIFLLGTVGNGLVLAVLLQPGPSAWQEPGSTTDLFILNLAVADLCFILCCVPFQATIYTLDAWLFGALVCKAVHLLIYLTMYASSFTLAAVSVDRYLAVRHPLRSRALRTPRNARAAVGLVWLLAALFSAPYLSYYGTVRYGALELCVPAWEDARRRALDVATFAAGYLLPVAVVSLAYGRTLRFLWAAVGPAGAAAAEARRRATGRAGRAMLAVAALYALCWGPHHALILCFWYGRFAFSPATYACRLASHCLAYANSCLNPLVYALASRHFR
NR2E3 ag-2 = activates human photoreceptor nuclear receptor NR2E3; inhibition of corepressor binding, % at 4.78 µM; Q9Y5X4; GST-NR2E3/biotin-RetCOR TR-FRET, 1536-well; 0.12% of 320,000 active;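 active means percent inhibition above the cutoff of mean plus 3 SD of all tested compounds, set per screening campaign, cut at about 20% in these data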;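 further: 0% = DMSO wells and 100% = biotin wells as full block of FRET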
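System: GST-tagged NR2E3 plus biotinylated RetCOR corepressor; Amount: 1.35 nM GST-tagged NR2E3 final; Dosing: single nominal compound dose of 4.8 µM; Schedule: 5 h incubation at 4 °C; Technique: TR-FRET with europium anti-GST and streptavidin-D2, 340 nm excitation; Controls: biotin wells as high control, 0.6% DMSO wells as low control.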
GalR3 conf = confirmation of human galanin receptor 3 antagonists | shares compounds with GalR3 antag | HEK293 GalR3 CNG cAMP biosensor, membrane potential fluorescence; galR3 fused to GalR1 carboxy tail; challenged with forskolin and galanin at EC90 | inhibition, % at 3 µM | 59% of 1,600 active | AID 652245;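 active means inhibition above the primary screen's cutoff, the mean inhibition of all screened compounds plus 3 SD, cut at about 13% in these data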;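 further: 0% = forskolin plus galanin and 100% = forskolin alone with DMSO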
CNG parental = parental cell agonism counter-screen for GalR3 antagonists; activation, % at 3 µM; shares compounds with GalR3 antag; 10% of 1,600 active; HEK293-CNG parental cells, cAMP membrane potential fluorescence; normalised: DMSO wells 0%, forskolin wells 100%; in the data active means activation above about 1.3%
Active calls of the source: *; nt = no result given. Most compounds without a hit are left out; they make up all but 1.5% or so of the library.

SMILES | JMJD2C inh | 697 NFkB inh | NR2E3 ag-1 | Jurkat NFkB inh | GalR3 antag | NR2E3 ag-2 | GalR3 conf | CNG parental
N#CC1=C(SCC(=O)c2ccccc2)NC2=C(C(=O)CCC2)C1c1ccco1 (configuration not stated) | -16 | -166 | -293 | 10 | -1 | -2 | nt | nt
CCC(NC(=O)C1C2C=CC(C2)C1C(=O)O)c1ccc(C)cc1 (configuration not stated) | 2 | 4 | -5 | -10 | -12 | -3 | nt | nt
CCOC(=O)c1oc2c(c1C)/C(=N/O)CCC2 | -90 | -28 | -32 | -21 | 13* | -2 | 2 | 0
O=C(NCCc1ccccc1)c1ccc2c(c1)S(=O)(=O)N=C1CCCCCN12 | 8 | 4 | -48 | -17 | -3 | 1 | nt | nt
COc1ccccc1Oc1ccc2c(c1)C(=O)N(c1cccc3ncccc13)C2=O | -2 | nt | 32 | nt | 58* | nt | 46* | -1
c1ccc(CN2CCC(N3CCN(Cc4ccc5c(c4)OCO5)CC3)CC2)cc1 | 7 | -7 | -12 | 30 | 40* | 2 | 0 | 6.0*
O=C(N/N=C/C1CC=CCC1)c1ccc(O)cc1O (configuration not stated) | -7 | 16 | -16 | 3 | -5 | 1 | nt | nt
Cc1cc(C)c2nc(N3C(=O)C(O)=C(C(=O)c4ccco4)C3c3ccc(O)cc3)sc2c1 (configuration not stated) | 4 | -40 | -71 | -12 | 45* | 5 | 12 | 1
CCc1nc2ccc(C(=O)Nc3ccc4c(c3)OCC(=O)N4)cn2c1N(CC)CCOC | nt | nt | -17 | nt | 15* | nt | 11 | 0
Cc1ccc(S(=O)(=O)N(C(=O)c2ccncc2)c2ccc3oc4c(c3c2)CCCC4)cc1[N+](=O)[O-] | -2 | -4 | -22 | 8 | 3 | 0 | nt | nt
CN1CCc2c(sc(/N=C/c3cc(C(C)(C)C)ccc3O)c2C#N)C1 | -14 | 8 | -20 | -1 | 3 | 2 | nt | nt
CC1(C)CC2CC(C)(CN2S(=O)(=O)c2ccc(C(=O)Nc3cc(S(=O)(=O)N4CCOCC4)ccc3Cl)cc2)C1 (configuration not stated) | 9 | -57 | 0 | 30 | -4 | -3 | nt | nt
COc1ccc(C2CC(c3ccc4ccccc4c3)=NN2C(=O)CN2CCC(C(N)=O)CC2)cc1 (configuration not stated) | -4 | -28 | -73 | -52 | 14* | -3 | -2 | 3.0*
CC1(C(=O)NCC2CC2)Cc2c(-c3cccc(C(F)(F)F)c3)ccnc2O1 (configuration not stated) | nt | nt | -13 | nt | -6 | nt | nt | nt
CCOc1ccc(N/C(SCc2cccc([N+](=O)[O-])c2)=C(/C#N)C(N)=O)cc1 | 6 | 19 | -29 | 13 | 1 | 1 | nt | nt
COc1ccc(C(=O)N/N=C(\C)c2ccc3c(c2)C2C=CCC2C(c2ccccc2)N3)cc1 (configuration not stated) | 10 | nt | -27 | nt | nt | -5 | nt | nt
Cc1nc(-c2ccc(C(=O)Nc3cccc(Br)c3)cc2)cs1 | 11 | -109 | -183 | -64 | 98* | 1 | 102* | 0
O=C(O)/C=C/C(=O)c1ccc2c(c1)CCc1ccccc1-2 | -7 | -54 | -100 | 3 | 25* | 3 | 16* | 1
O=C(CSc1ccc(-c2ccncc2)nn1)c1ccc(Cl)cc1 | -5 | -24 | -5 | 4 | -3 | 1 | nt | nt
Cc1cccc(N=Nc2c(C)[nH]n(C(N)=S)c2=O)c1C | -6 | -28 | nt | -17 | 1 | -2 | nt | nt
Cc1cc2c(ncn2Cc2ccccc2)c([N+](=O)[O-])c1C | 5 | -13 | -1 | 0 | 1 | -1 | nt | nt
Cc1cccc(C)c1N(CC(=O)N1CCCC1)S(C)(=O)=O | 11 | 11 | -37 | 4 | -5 | 6 | nt | nt
Cc1cc2c(ccc3c2no[n+]3[O-])nn1 | 6 | -17 | -8 | 7 | 14* | 2 | 13* | 0
Cc1ccc(-n2c(SCC(=O)N3CC(=O)Nc4ccccc43)nc3ccccc3c2=O)cc1C | -5 | 7 | -20 | 3 | -3 | -1 | nt | nt
O=C1c2ccccc2C(=O)c2[nH]cnc21 | -2 | nt | -5 | nt | -11 | nt | nt | nt
SMILES | JMJD2C inh | 697 NFkB inh | NR2E3 ag-1 | Jurkat NFkB inh | GalR3 antag | NR2E3 ag-2 | GalR3 conf | CNG parental
COC(=O)c1ccc(Oc2ccc3nnc(C)n3n2)cc1 | 17 | -31 | 13 | -12 | -1 | -2 | nt | nt
O=C(OCc1ccc([N+](=O)[O-])cc1Cl)c1cnccn1 | 14 | 15 | 6 | -2 | -10 | 1 | nt | nt
CN1CCN(C(CNC(=O)C(=O)NC2CCCC2)c2ccc(F)cc2)CC1 (configuration not stated) | -35 | 11 | -12 | -4 | -1 | -7 | nt | nt
O=C1NCC(COc2cccc3ccccc23)O1 (configuration not stated) | -23 | -3 | -9 | 13 | 19* | 3 | 7 | 0
CC(=O)NCCC1CCN(c2nc3nonc3nc2N(C)Cc2ccccc2)CC1 | 1 | 5 | -13 | -5 | 20* | 1 | 0 | 0
COc1ccc(S(=O)(=O)NC2CC(=O)N(c3cccc(F)c3)C2)cc1OC (configuration not stated) | -20 | -15 | 11 | -16 | -4 | -2 | nt | nt
O=C1c2cccc(OCc3ccc(F)cc3)c2CCN1Cc1ccc(F)cc1 | -9 | -33 | 26 | 23 | 20* | -3 | 38* | 0
Nc1cc(-c2ccc(Br)cc2)nn1Cc1ccccc1 | 1 | nt | -71 | nt | 61* | nt | 103* | -1
Cc1cc(=O)[nH]c(N/N=C/c2ccc(Cl)c([N+](=O)[O-])c2)n1 | -1 | 22 | -16 | 4 | 14* | 3 | 2 | 0
CC1(C(=O)NS(=O)(=O)C2CC2)CCN(C(=O)c2ccc(F)cc2Cl)C1 (configuration not stated) | nt | nt | 21 | nt | -7 | nt | nt | nt
CCC1CCCCN1C(=O)CSc1nc(N)cc(N)n1 (configuration not stated) | 58 | 21 | 5 | 12 | -10 | -4 | nt | nt
COc1ccccc1-n1c(-c2cccnc2)n[nH]c1=S | 1 | 4 | -3 | 4 | -7 | -4 | nt | nt
C/C(=N\OCc1nc2ccccc2c(=O)n1/N=C/c1cc(C)cc([N+](=O)[O-])c1O)c1ccccc1 | 10 | 5 | -7 | -11 | 67* | -3 | 70* | -1
